Only some compounds are listed: those with a hit (about 2.3% of all), similar ones and a draw of the others.
OXTR potentiator: human OXTR potentiation. hit rate 0.061% among 320,000. AID 2445. CHO-OTR cells, Fluo-8 calcium fluorescence, potentiator mode; 0% = oxytocin EC15, 100% = EC100. P30559. activation, % at 3 µM;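 active = activation above that plate's cutoff, the mean activation of tested compounds plus 3 SD, cut at about 6.6% in these data, passing the limit was not always enough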
Target sequence (P30559 whole entry, looked up): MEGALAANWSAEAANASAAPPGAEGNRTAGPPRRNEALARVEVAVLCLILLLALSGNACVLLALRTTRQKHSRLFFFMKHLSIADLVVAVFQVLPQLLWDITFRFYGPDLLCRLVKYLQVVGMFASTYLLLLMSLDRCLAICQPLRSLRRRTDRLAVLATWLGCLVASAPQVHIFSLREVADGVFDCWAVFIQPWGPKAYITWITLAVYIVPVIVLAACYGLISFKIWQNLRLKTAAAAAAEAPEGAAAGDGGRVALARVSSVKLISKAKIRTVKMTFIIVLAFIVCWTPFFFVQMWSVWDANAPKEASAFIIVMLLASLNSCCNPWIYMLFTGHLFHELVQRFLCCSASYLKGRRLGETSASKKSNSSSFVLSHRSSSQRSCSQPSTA
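assay system = CHO-OTR cells, human receptor | schedule = compound 6 min at room temperature before oxytocin, 100 s read | detection = Fluo-8 intracellular calcium fluorescence, ex 470-495, em 515-575 nm | evaluation = normalized max/min fluorescence ratio, % activation | control set = EC15 oxytocin alone as 0%, 75 nM oxytocin (EC100) as 100%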
TAAR1 antagonist: antagonists of human TAAR1; hit rate 1.5% among 360,000; Q96RJ0; CHO RD-HGA16 TAAR1, Fluo-8 calcium fluorescence, antagonist; inhibition, % at 3 µM;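 active = inhibition above a per-plate cutoff, the mean inhibition of test compounds on that plate plus 3 SD, cut at about 49% in these data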
Target sequence (Q96RJ0 whole entry, looked up): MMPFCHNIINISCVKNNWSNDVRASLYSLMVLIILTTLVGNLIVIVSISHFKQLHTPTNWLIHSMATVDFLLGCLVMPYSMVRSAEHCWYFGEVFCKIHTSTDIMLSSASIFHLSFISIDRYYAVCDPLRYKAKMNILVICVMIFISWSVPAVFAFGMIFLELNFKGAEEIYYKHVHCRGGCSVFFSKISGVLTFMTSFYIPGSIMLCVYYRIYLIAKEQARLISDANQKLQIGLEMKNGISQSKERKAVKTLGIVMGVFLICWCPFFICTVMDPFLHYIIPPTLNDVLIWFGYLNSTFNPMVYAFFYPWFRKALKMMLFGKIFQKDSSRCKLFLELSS
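Test system: CHO RD-HGA16 cells bearing hTAAR1 | Reagent: β-PEA, EC80 | Compound dosing: 3 µM, single point | Schedule: Dye loading 75 min at 37 °C, then 30 min room temperature | Signal: Calcium fluorescence with Fluo-8 | Evaluation: Percent inhibition of PEA-evoked calcium signal, max/basal emission ratio | Control set: DMSO-only wells and EC80 β-PEA-stimulated wells | Repeats: Singlicate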
OXTR agonist: agonists of human oxytocin receptor. AID 2435. P30559. activation, % at 3 µM. CHO-OTR cells, Fluo-8 calcium fluorescence; normalized: DMSO 0%, oxytocin 100%. hit rate 0.32% among 320,000;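 active = activation above the mean of all tested compounds plus 3 SD, cutoff set per screening run, cut at about 20% in these data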;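 note: peak over basal fluorescence ratio from a 100 s FLIPR kinetic read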
TAAR1 ag: agonists of human TAAR1; Q96RJ0; CHO RD-HGA16 TAAR1, Fluo-8 calcium fluorescence; vehicle wells 0%, saturating PEA agonist 100%; activation, % at 3 µM; hit rate 0.99% among 360,000; AID 624467;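 active = activation above the mean activation of all test compounds in the run plus 3 SD, cut at about 38% in these data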
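Signal – calcium-sensitive Fluo-8 signal, excitation 470-495, emission 515-575 nm · System – RD-HGA16 (CHO) cells co-expressing Gα16 and hTAAR1 · Incubation – 17-24 h seeding, 75 min 37 °C dye, 30 min RT · Compound dosing – 3 µM single concentration · Repeats – no replicates (n 1)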
V1aR counter: counter-screen for oxytocin receptor agonists: human V1a receptor agonists; P37288; CHO-V1R cells, Fluo-8 calcium fluorescence, agonist mode; 0% DMSO, 100% 3 nM vasopressin; activation, % at 3 µM; hit rate 0.25% among 320,000;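 active = activation above the mean activation of all tested compounds plus 3 SD, per screening run, cut at about 20% in these data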;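 note: signal is peak over basal fluorescence ratio across a 100 second FLIPR read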
Each line names hits and unclear results; the compound was inactive in the other large screens.

COc1ccc(C(=O)Nc2ccc(/C(C)=N/NC(=O)c3ccncc3)cc2)cc1	none
N#Cc1c2c(nc(N)c1-c1ccccc1)CCCCC2	none
CCCCCCCCN1C(=O)[C@H](CC(=O)NCCCCc2ccccc2)C[C@@]2(C(=O)OC)CCCCC=C12	none (no result: OXTR potentiator, OXTR agonist, V1aR counter)
COCCN(Cc1ccco1)C(=O)C1CCCN(c2ncnc3c2nc2n3CCCCC2)C1 (centres undefined)	none
Clc1ccc(-c2nc3c4ccccc4ccn3c2Cc2ccsc2)cc1	none (no result: OXTR potentiator, OXTR agonist, V1aR counter)
CCOC(=O)c1ccccc1NC(=O)COC(=O)C1CCN(S(=O)(=O)c2ccccc2C(=O)OC)CC1	TAAR1 antagonist 49
Cc1ccc(NC(=O)C(C)c2ccc(-c3ccccc3)c(F)c2)cc1 (centres undefined)	TAAR1 antagonist 54.9
CCCCNc1c(-c2ccc(SC(C)CC)cc2)nc2cnccn12 (centres undefined)	none (no result: TAAR1 antagonist, TAAR1 ag)
Cc1cc(C)c(C)c(S(=O)(=O)N2CCC(C(=O)N3CCCC3)CC2)c1C	none
CCc1cc2c(nc1CC)CCCN2S(=O)(=O)c1ccc(F)cc1	none (no result: OXTR potentiator, OXTR agonist, V1aR counter)
CCOc1ccc(CN2CCN(Cc3cc4ccccc4[nH]3)CC2CCO)cc1 (centres undefined)	TAAR1 ag 42 (no result: OXTR potentiator, OXTR agonist, V1aR counter)
Cc1cccc2c3c([nH]c12)CCNC3	TAAR1 ag 40
O=C1N/C(=C/c2ccsc2)C(=O)N1c1ccccc1	TAAR1 ag 43.7
O=C(Nc1ccc(Cl)c(S(=O)(=O)N2CCOCC2)c1)c1ccccn1	none
Cc1ccc(CNCc2cc(Cl)ccc2O)cc1	TAAR1 ag 38
O=C(CN1CCc2ccccc2C1)Nc1cccc(S(=O)(=O)N2CCCC2)c1	TAAR1 ag 38
COc1ccc(N2C[C@H](CSC)[C@@H](CC(=O)Nc3ccccc3)C2=O)cc1	none (no result: OXTR potentiator, OXTR agonist, V1aR counter)
CC(C)NC(=O)Nc1cccc2c1O[C@H](CN(C)C(=O)Nc1ccc(C(F)(F)F)cc1)[C@@H](C)CN([C@H](C)CO)C2=O	none
Cc1ccc(NC(=O)COC(=O)CN2C(=O)NC3(CCCC3)C2=O)cc1F	none
CC(C)(C)OC(=O)NCCCCCc1cn([C@@H](CO)C(=O)NCCCCCCCCCCC(=O)N2CCN(C(=O)OC(C)(C)C)CC2)nn1	TAAR1 antagonist 86.8
Cc1cc(NC(=O)c2c(F)cccc2Cl)n(-c2nc3ccccc3[nH]2)n1	TAAR1 antagonist 50
COc1ccc(NS(=O)(=O)c2ccc(NC(=S)NC(=O)C(C)C)cc2)cc1	OXTR agonist 20, TAAR1 ag 77, V1aR counter 24
Cc1nc2c(C(=O)NCc3ccccc3Cl)c[nH]n2c(=O)c1Cl	none
Cc1cccc(N(CC(=O)NCc2ccc3c(c2)OCO3)C(=O)CCC(=O)Nc2ccccn2)c1C	TAAR1 antagonist 52 (no result: OXTR potentiator, OXTR agonist, V1aR counter)
COc1ccc(OC)c(-c2cc(C3CCN(c4cc(Cl)nc(N)n4)CC3)[nH]n2)c1	TAAR1 antagonist 56
O=C(Cn1ncc2ccccc21)N1CCN(c2cccc(C(F)(F)F)c2)CC1	TAAR1 ag 43.9
CCN1CCc2c(sc(NC(=O)Cc3ccccc3)c2C(N)=O)C1	none
COc1ccc(C(=O)NCCCCNC(=O)c2ccc(OC)c(OC)c2)cc1OC	none
O=C(Cc1ccc(Cl)cc1)NN1C(=O)c2ccccc2C1=O	none
COc1ccc(C(=O)/C=C/C(=O)N(CC(=O)NC2CCCCC2)Cc2ccccc2)c(O)c1	TAAR1 antagonist 66.0, TAAR1 ag 40.9 (no result: OXTR potentiator, OXTR agonist, V1aR counter)
COc1ccc2[nH]c(=O)c(CN(CCO)S(=O)(=O)c3ccc(C)cc3)cc2c1	none
CCc1noc2cc(-c3ccccc3)n(C)c(=O)c12	none (no result: OXTR potentiator, OXTR agonist, V1aR counter)
COc1ccccc1NC(=O)Nc1nc(CC(=O)N2CCN(c3ccccc3)CC2)cs1	TAAR1 antagonist 52
CCOC(=O)C1CCCN(C2=NC(=O)/C(=C/c3ccc(N(C)C)cc3)S2)C1 (centres undefined)	OXTR agonist 35, V1aR counter 34
O=C(N/N=C/c1cc(Cl)cc(Cl)c1O)c1ccncc1	OXTR agonist 28.6, V1aR counter 27.5
COc1ccc(CNS(=O)(=O)c2cc(Br)ccc2Br)c(OC)c1	none (no result: OXTR potentiator, OXTR agonist, V1aR counter)
CC(Nc1nc(N2CCNCC2)nc2ccccc12)c1ccccc1 (centres undefined)	TAAR1 ag 39
O=C(Nc1ccccc1)Nc1ccccc1	TAAR1 ag 39 (no result: OXTR potentiator, OXTR agonist, V1aR counter)
CC(=O)N1CC(C)Sc2ccc(S(=O)(=O)NCCc3ccccc3)cc21 (centres undefined)	TAAR1 ag 44
Cc1nc(N2CCN(c3ccccn3)CC2)c2c(C)c(C(=O)Nc3c(F)cc(F)cc3Br)sc2n1	TAAR1 antagonist 57
COc1ccccc1NS(=O)(=O)c1ccc(C(=O)N2CCCC(C(F)(F)F)C2)cc1 (centres undefined)	none
Cc1ccc(-n2c(O)c(/C=C3/C(c4ccccc4)=Nc4ccccc43)c(=O)[nH]c2=O)cc1	none
N#C/C(=C/c1ccc(N2CCOCC2)o1)C(=O)NC1CCCCC1	none
C[C@@H]1CN([C@@H](C)CO)C(=O)CCCn2cc(nn2)CO[C@H]1CN(C)C(=O)Nc1ccc2c(c1)OCO2	none (no result: OXTR potentiator, OXTR agonist, V1aR counter)
CC(=O)Nc1ccc(NC(=O)Nc2cccc(Cl)c2)cc1	TAAR1 ag 40
C=CCc1cccc2cc(C(=O)N(CC)CC)c(=O)oc12	TAAR1 antagonist 106
O=C(COC(=O)c1ccccc1Cl)NC1CCCCCC1	none
c1ccc(CN2CCN(CCOCCOc3ccc4c(c3)CCC4)CC2)cc1	none
COc1cc(SC#N)ccc1N=Cc1c(C)[nH]n(-c2ccc(C)c(C)c2)c1=O	TAAR1 antagonist 87.3
